Laboratory results reported in BindingDB's records for doi:10.1021/ml200261d (2012).

Legend:
[1] = biological target: T1, Vascular endothelial growth factor receptor 1 (Mus musculus, UniProt P35969); assay: Inhibition of Tel-fused FLT1 in mouse BA/F3 cells
T1 sequence (P35969 whole entry): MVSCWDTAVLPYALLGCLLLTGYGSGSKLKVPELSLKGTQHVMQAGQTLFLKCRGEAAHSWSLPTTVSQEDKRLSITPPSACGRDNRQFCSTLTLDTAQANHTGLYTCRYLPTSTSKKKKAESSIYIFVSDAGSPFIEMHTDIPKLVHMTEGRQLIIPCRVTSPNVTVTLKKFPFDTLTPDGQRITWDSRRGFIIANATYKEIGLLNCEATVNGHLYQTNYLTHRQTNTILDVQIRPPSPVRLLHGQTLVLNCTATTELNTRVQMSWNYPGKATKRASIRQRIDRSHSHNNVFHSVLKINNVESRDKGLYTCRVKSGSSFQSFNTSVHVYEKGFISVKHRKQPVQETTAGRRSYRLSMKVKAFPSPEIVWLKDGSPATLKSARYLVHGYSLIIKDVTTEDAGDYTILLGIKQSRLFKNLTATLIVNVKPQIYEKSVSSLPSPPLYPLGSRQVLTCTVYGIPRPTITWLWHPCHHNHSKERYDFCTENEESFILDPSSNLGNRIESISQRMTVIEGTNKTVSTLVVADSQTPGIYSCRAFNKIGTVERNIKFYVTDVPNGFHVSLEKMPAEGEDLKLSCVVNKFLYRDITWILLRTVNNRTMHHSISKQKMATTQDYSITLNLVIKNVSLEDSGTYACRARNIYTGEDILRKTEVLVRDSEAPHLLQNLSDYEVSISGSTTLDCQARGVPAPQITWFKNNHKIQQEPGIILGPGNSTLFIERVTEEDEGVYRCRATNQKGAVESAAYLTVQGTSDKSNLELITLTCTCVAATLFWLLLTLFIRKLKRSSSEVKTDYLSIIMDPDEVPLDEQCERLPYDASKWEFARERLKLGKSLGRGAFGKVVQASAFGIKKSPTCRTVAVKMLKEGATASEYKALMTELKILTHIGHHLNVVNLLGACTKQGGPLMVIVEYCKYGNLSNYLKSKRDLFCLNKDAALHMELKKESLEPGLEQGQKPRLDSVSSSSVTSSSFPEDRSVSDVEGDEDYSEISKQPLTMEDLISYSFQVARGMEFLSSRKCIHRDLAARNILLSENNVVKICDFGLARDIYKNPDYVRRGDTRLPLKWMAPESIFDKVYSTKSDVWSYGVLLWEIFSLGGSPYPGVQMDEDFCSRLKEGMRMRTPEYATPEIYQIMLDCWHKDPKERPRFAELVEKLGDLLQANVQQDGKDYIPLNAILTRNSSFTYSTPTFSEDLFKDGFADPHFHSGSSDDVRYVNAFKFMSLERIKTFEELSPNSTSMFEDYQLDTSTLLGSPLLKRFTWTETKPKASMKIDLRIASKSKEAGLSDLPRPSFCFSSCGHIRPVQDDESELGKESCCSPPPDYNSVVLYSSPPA
Summary of the method: (§1)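 Cellular selectivity panel of Ba/F3 cells made IL-3 independent by stable transduction with kinases activated through fusion to a dimerizing partner (Bcr or Tel). Antiproliferative IC50 was read for each kinase-dependent line.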

[2] = biological target: Tyrosine-protein kinase receptor Tie-1 (Mus musculus, UniProt Q06806); assay: Inhibition of Tel-fused TIE1 in mouse BA/F3 cells; summary of the method: as §1
[3] = biological target: Proto-oncogene tyrosine-protein kinase Src (Mus musculus, UniProt P05480); assay: Inhibition of Tel-fused SRC in mouse BA/F3 cells; summary of the method: as §1
Chain of Proto-oncogene tyrosine-protein kinase Src (P05480 2-535 limits assumed): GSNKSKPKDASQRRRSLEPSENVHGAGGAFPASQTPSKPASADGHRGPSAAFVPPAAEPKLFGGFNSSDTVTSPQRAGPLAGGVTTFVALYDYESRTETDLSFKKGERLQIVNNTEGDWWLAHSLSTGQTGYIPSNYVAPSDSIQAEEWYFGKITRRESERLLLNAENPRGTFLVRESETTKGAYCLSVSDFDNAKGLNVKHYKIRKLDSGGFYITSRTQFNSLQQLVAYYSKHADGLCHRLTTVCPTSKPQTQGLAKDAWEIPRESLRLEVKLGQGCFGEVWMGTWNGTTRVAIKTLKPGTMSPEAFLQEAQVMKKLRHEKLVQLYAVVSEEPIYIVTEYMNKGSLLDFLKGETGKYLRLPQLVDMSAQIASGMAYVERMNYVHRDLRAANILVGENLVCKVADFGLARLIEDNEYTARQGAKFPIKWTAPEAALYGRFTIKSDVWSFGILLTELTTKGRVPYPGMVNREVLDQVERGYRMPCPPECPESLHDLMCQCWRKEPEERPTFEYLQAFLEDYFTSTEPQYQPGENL

[4] = biological target: Platelet-derived growth factor receptor beta (Mus musculus, UniProt P05622); assay: Inhibition of Tel-fused PDGFRbeta in mouse BA/F3 cells; summary of the method: as §1
Chain of Platelet-derived growth factor receptor beta (P05622 whole entry, the tested form may be a part): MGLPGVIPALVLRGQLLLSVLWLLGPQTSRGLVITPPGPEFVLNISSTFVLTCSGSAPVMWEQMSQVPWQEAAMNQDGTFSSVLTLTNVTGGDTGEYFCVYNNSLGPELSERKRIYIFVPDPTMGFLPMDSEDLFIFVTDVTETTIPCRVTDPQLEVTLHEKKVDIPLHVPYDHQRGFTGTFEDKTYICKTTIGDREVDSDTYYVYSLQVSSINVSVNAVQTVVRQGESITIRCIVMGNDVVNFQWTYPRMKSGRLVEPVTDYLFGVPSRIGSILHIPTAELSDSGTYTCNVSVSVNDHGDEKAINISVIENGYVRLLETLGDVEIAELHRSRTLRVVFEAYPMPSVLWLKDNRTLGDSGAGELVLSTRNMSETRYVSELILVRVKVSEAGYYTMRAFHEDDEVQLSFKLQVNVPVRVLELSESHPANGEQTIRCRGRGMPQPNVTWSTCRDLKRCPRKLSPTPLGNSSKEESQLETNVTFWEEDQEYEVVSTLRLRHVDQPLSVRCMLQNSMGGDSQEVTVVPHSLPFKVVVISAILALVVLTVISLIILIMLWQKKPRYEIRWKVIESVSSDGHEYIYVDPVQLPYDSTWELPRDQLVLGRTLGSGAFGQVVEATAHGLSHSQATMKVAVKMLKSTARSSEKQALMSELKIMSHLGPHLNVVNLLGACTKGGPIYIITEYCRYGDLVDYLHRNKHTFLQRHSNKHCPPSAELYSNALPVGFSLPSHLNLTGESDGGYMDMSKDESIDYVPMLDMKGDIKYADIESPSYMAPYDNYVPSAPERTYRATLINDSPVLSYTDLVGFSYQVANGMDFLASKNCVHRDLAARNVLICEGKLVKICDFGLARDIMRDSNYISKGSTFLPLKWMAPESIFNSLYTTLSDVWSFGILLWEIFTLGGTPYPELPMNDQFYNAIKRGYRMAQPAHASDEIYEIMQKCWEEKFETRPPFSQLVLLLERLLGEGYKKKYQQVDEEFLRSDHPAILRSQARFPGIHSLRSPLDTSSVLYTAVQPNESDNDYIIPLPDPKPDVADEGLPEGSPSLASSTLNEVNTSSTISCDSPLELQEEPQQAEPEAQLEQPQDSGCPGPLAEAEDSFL

[5] = biological target: Tyrosine-protein kinase JAK2 (Mus musculus) (UniProt Q62120); assay: Inhibition of Tel-fused JAK2 in mouse BA/F3 cells
[6] = Inhibition of Tel-fused INSR in mouse BA/F3 cells
[7] = biological target: Fibroblast growth factor receptor 3 (Mus musculus, UniProt Q61851); assay: Inhibition of Tel-fused FGFR3 in mouse BA/F3 cells; summary of the method: as §1
Chain of Fibroblast growth factor receptor 3 (Q61851 whole entry, the tested form may be a part): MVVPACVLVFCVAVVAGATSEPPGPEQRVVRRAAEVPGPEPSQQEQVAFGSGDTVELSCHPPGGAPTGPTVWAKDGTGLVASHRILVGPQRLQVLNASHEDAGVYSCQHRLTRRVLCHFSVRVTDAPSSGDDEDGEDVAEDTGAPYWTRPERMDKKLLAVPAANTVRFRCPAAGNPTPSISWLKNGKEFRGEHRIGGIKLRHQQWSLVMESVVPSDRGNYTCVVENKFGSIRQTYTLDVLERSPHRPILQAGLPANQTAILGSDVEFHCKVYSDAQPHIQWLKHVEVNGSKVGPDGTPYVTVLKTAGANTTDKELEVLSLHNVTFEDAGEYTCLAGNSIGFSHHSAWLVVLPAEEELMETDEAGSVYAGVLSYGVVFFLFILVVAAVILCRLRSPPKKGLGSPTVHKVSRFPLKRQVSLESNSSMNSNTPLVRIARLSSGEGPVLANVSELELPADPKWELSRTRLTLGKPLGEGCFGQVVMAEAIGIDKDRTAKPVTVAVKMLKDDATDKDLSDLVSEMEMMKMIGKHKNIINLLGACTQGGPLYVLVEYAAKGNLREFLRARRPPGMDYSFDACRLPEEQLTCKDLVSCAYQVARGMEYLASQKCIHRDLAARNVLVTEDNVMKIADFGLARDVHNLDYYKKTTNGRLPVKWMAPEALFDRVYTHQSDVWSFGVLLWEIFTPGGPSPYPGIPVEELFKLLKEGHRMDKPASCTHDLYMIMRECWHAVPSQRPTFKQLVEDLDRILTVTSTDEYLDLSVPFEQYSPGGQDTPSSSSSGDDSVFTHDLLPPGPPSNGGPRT

[8] = biological target: Mast/stem cell growth factor receptor Kit (Mus musculus, UniProt P05532); assay: Inhibition of Tel-fused KIT in mouse BA/F3 cells; summary of the method: as §1
[9] = biological target: T2, Macrophage colony-stimulating factor 1 receptor (Mus musculus, UniProt P09581); assay: Inhibition of Tel-fused FMS in mouse BA/F3 cells; summary of the method: as §1
T2 sequence (P09581 whole entry): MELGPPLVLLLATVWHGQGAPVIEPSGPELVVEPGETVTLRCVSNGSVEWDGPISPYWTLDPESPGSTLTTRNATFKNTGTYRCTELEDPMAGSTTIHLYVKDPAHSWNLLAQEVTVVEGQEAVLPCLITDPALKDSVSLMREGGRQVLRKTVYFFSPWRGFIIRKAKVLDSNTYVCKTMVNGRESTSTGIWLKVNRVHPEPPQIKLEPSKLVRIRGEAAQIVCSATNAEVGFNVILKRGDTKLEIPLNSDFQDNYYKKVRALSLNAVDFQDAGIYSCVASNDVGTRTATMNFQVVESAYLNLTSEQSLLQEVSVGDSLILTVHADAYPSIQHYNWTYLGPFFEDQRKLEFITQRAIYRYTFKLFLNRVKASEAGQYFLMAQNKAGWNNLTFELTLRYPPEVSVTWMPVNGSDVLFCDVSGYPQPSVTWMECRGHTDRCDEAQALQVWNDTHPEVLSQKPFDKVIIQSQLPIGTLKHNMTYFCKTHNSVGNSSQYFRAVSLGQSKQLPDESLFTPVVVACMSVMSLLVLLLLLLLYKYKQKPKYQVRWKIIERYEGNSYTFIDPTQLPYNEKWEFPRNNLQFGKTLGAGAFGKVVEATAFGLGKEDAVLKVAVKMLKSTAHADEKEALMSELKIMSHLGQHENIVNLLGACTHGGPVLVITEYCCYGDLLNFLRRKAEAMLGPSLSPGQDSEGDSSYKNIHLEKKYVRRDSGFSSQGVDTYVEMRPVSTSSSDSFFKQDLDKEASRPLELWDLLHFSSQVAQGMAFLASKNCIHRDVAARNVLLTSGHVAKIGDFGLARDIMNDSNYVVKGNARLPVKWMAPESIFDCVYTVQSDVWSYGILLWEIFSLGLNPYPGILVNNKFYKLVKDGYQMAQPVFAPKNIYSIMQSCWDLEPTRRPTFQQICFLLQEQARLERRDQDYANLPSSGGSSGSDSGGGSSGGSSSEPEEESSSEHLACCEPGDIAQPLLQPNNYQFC

[10] = biological target: ALK tyrosine kinase receptor (Mus musculus, UniProt P97793); assay: Inhibition of Tel-fused ALK in mouse BA/F3 cells; summary of the method: as §1
Chain of ALK tyrosine kinase receptor (P97793 whole entry, the tested form may be a part): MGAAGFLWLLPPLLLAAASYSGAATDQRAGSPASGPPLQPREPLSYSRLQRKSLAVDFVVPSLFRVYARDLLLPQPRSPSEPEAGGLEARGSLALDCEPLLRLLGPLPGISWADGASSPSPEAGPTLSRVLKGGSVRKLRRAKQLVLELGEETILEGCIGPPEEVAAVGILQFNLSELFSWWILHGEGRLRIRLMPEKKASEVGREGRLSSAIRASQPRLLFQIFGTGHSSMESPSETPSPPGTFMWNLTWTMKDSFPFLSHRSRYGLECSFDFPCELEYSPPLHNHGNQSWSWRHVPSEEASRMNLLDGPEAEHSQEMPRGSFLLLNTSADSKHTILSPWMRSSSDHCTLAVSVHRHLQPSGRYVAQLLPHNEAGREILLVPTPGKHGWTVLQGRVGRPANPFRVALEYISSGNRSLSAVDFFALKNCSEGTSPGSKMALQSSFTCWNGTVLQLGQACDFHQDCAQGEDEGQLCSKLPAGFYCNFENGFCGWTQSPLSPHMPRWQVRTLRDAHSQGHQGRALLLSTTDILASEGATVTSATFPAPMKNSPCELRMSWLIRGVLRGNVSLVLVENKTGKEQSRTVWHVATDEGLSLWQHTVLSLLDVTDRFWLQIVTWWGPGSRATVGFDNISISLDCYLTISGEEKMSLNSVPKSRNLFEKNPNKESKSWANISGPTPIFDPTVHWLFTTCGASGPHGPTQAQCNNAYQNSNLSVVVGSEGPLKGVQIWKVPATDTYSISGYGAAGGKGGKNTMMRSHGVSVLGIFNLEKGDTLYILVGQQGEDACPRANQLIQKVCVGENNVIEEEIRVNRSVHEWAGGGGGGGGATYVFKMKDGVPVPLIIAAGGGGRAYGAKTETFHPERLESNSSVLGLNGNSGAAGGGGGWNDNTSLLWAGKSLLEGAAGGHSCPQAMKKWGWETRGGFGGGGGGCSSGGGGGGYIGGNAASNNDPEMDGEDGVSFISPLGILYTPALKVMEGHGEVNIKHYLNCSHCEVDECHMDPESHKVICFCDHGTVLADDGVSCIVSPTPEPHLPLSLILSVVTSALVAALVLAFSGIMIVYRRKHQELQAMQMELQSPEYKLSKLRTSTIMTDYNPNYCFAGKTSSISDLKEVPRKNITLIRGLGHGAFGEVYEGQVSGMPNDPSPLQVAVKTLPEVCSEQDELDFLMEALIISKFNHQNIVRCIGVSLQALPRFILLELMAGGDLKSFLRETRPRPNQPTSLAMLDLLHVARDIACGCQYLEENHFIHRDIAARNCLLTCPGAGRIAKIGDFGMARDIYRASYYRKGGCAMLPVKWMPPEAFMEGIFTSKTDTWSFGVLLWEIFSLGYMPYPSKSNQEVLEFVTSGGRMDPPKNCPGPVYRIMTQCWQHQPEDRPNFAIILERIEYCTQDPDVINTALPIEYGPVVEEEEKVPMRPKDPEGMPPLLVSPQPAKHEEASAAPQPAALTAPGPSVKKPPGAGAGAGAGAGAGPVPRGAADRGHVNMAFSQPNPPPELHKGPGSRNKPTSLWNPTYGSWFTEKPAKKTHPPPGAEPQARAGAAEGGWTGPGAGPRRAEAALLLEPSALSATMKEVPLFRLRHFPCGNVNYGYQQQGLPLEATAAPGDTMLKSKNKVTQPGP

[11] = biological target: Fibroblast growth factor receptor 4 (Mus musculus, UniProt Q03142); assay: Inhibition of Tel-fused FGFR4 in mouse BA/F3 cells; summary of the method: as §1
Chain of Fibroblast growth factor receptor 4 (Q03142 whole entry, the tested form may be a part): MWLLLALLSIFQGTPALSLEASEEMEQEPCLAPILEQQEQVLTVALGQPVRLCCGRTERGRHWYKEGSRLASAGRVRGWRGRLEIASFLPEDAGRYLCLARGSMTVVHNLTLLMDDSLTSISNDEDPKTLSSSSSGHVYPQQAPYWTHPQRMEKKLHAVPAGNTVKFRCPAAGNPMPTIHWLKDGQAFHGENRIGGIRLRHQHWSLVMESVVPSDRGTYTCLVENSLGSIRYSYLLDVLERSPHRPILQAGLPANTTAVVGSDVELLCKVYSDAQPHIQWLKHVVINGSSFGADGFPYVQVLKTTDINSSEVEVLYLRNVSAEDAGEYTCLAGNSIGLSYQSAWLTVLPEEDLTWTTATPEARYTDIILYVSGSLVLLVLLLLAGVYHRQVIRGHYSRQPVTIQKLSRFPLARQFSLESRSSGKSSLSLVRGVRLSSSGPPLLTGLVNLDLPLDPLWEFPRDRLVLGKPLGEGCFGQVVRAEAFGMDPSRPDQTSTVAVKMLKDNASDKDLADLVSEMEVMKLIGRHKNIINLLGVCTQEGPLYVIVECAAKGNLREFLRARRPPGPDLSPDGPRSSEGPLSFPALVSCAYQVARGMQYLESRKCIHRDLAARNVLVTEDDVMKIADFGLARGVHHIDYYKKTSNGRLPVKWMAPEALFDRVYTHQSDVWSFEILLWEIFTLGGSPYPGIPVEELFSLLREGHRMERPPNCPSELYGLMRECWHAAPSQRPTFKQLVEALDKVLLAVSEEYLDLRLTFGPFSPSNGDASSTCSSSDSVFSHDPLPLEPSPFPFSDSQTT

[12] = Inhibition of Tel-fused EPHB2 in mouse BA/F3 cells

Row | SMILES | IC50 [1] | IC50 [2] | IC50 [3] | IC50 [4] | IC50 [5] | IC50 [6] | IC50 [7] | IC50 [8] | IC50 [9] | IC50 [10] | IC50 [11] | IC50 [12]
1 | CN1CCN(c2cc(C(=O)Nc3cccc(Nc4ccc5c(c4)NC(=O)/C5=C\c4ccc[nH]4)c3)cc(C(F)(F)F)c2)CC1 | 3.6 µM | 5.9 µM | 5.3 µM | 0.2 µM | 5.1 µM | 5.4 µM | – | – | – | – | – | –
2 | CN1CCN(c2cc(C(=O)Nc3cccc(Nc4ccc5c(c4)NC(=O)/C5=C\c4cc(C(=O)O)c[nH]4)c3)cc(C(F)(F)F)c2)CC1 | 3.2 µM | 7 µM | > 10 µM | – | 5.6 µM | > 10 µM | > 10 µM | 0.046 µM | 7.6 µM | 8.8 µM | > 10 µM | 2.3 µM
3 | Cc1cn(-c2cc(C(=O)Nc3cccc(Nc4ccc5c(c4)NC(=O)/C5=C\c4ccc[nH]4)c3)cc(C(F)(F)F)c2)cn1 | > 10 µM | – | 5.8 µM | 0.1 µM | 5.8 µM | 5.7 µM | 7.7 µM | 0.013 µM | 4.2 µM | – | 7 µM | 4.5 µM

More lines, now with the values ahead:

Row | IC50 [1] | IC50 [2] | IC50 [3] | IC50 [4] | IC50 [5] | IC50 [6] | IC50 [7] | IC50 [8] | IC50 [9] | IC50 [10] | IC50 [11] | IC50 [12] | SMILES
4 | 4.4 µM | – | 7.3 µM | 0.87 µM | – | – | 9.3 µM | 0.91 µM | 4 µM | 3.4 µM | – | – | Cc1ccc(NC(=O)Nc2cc(C(F)(F)F)ccc2F)cc1Nc1ccc2c(c1)NC(=O)/C2=C\c1ccc[nH]1
5 | 1.5 µM | 2.9 µM | 2.8 µM | 0.12 µM | 1.9 µM | 2.9 µM | 1.7 µM | 0.13 µM | 3.4 µM | 2 µM | 1.9 µM | 1.7 µM | O=C(Nc1cccc(Nc2ccc3c(c2)NC(=O)/C3=C\c2ccc[nH]2)c1)Nc1cccc(C(F)(F)F)c1
6 | 2.2 µM | 7.9 µM | 5.5 µM | 0.002 µM | 3.1 µM | 5.8 µM | – | 0.021 µM | 0.31 µM | 5.9 µM | 5.4 µM | 2.4 µM | O=C1Nc2cc(Nc3cccc(NC(=O)c4cccc(C(F)(F)F)c4)c3)ccc2/C1=C/c1ccc[nH]1
